{"source": "ChEMBL document CHEMBL3797175", "about": "“Discovery of 6-(difluoro(6-(4-fluorophenyl)-[1,2,4]triazolo[4,3-b][1,2,4]triazin-3-yl)methyl)quinoline as a highly potent and selective c-Met inhibitor” (Eur J Med Chem, 2016)", "key": {"[1]": {"target": "T1, Hepatocyte growth factor receptor (Homo sapiens, UniProt P08581)", "T1 sequence (P08581 whole entry)": "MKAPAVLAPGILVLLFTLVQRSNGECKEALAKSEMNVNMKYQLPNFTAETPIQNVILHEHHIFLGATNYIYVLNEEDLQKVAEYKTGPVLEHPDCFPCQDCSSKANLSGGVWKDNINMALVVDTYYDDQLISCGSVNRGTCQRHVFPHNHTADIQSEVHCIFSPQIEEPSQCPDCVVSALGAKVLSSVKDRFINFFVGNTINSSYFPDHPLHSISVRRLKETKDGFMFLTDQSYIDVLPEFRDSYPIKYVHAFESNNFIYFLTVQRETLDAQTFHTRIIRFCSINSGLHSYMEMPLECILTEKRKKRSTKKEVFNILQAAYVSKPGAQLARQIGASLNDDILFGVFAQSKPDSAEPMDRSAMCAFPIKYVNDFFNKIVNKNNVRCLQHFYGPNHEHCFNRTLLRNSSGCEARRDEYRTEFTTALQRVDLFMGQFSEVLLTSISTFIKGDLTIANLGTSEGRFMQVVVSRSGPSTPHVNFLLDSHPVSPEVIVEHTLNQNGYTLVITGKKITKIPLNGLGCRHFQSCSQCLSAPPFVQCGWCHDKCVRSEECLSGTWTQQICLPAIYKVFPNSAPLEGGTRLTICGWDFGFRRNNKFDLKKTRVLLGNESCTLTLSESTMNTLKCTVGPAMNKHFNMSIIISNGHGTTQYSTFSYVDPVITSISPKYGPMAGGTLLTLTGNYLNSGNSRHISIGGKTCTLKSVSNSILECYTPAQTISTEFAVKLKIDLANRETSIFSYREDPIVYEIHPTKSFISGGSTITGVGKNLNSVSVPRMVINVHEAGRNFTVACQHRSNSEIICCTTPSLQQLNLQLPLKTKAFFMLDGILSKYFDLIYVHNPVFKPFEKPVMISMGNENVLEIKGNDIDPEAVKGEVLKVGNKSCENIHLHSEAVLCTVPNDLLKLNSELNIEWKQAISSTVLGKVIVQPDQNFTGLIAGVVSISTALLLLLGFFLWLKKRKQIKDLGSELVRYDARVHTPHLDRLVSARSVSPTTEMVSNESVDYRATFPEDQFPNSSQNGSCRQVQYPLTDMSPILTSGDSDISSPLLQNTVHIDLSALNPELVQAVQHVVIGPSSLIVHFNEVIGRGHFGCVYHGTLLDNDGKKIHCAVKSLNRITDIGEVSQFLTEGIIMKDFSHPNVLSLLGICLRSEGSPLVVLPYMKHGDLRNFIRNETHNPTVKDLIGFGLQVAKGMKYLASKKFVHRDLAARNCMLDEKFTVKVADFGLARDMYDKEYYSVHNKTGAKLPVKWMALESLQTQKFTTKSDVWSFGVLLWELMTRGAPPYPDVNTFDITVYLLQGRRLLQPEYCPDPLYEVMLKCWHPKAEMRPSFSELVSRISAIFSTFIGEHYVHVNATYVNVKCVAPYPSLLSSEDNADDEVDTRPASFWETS", "experiment": "Inhibition of c-Met in HGF stimulated human U87MG cells assessed as reduction in ERK phosphorylation at Tyrosine 204 at 10 nM after 1 hr by Western blot analysis", "format": "cell-based", "settings": "U-87MG ATCC", "how_it_was_run": "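U87MG cells serum-starved 24 h, pretreated with compound 1 h at 37 °C, then stimulated with HGF (100 ng/mL) for 15 min. Lysed in 1× SDS sample buffer, resolved by 10% SDS-PAGE and blotted to nitrocellulose. Probed for phospho-c-Met, phospho-ERK1/2, phospho-AKT and totals, with GAPDH as loading control. ECL detection.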"}, "[2]": {"experiment": "Selectivity ratio of IC50 for human U87MG cells to IC50 for mouse BAF3 cells expressing TPR-MET", "format": "ADME, cell-based"}, "[3]": {"experiment": "Selectivity ratio of IC50 for human SNU1 cells to IC50 for human EBC1 cells", "format": "ADME, cell-based"}, "[4]": {"experiment": "Selectivity ratio of IC50 for human MDA-MB-231 cells to IC50 for human MKN45 cells", "format": "ADME, cell-based", "settings": "mkn-45", "how_it_was_run": "(§1)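 Both IC50s in each ratio come from one proliferation assay. Cells were seeded and exposed the next day to a range of concentrations for 72 h, then read by SRB or MTT. IC50s were fitted by four-parameter concentration–response, with each concentration at least in triplicate and at least 2 experiments. BaF3/TPR-Met is murine pre-B BaF3 transfected with TPR-MET and puromycin-selected.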"}, "[5]": {"target": "Hepatocyte growth factor receptor (Canis lupus familiaris) (UniProt Q75ZY9)", "sequence (Q75ZY9 whole entry)": "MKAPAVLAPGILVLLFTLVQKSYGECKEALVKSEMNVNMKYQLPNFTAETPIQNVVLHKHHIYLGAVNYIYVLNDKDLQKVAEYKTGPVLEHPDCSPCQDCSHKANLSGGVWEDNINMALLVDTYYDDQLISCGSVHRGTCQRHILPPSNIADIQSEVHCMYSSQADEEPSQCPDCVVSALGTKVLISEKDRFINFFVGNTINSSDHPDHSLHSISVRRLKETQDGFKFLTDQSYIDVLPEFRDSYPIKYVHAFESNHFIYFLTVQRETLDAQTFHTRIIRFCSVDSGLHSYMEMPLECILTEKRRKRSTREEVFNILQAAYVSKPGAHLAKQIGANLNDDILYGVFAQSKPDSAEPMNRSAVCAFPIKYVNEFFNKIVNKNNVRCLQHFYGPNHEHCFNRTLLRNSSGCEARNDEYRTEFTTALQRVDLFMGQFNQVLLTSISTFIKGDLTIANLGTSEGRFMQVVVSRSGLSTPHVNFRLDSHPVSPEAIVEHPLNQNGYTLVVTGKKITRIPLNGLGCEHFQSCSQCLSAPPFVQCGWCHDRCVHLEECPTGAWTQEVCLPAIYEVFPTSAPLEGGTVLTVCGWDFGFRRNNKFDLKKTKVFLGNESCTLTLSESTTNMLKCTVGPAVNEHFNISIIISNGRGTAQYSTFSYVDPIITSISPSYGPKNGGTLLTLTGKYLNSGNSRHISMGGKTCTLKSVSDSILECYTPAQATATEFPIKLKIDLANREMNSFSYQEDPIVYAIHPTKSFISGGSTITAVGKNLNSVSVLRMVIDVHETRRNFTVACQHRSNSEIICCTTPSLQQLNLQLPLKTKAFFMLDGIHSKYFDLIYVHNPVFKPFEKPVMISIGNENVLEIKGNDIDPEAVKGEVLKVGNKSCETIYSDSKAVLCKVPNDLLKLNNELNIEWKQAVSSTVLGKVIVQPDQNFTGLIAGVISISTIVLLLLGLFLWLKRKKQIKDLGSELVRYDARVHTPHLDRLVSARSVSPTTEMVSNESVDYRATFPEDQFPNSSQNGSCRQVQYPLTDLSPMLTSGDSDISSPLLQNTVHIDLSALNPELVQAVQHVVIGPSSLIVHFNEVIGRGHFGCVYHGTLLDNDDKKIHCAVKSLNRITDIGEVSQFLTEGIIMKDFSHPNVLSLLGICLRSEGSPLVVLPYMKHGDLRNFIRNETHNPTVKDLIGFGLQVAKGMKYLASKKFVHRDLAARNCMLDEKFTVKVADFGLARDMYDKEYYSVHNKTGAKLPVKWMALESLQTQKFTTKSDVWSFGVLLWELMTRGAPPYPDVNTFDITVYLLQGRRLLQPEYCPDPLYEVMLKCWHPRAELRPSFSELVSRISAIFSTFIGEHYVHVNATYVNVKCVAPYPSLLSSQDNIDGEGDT", "experiment": "Inhibition of c-Met in MDCK cells assessed as inhibition of HGF-induced branching morphogenesis at 0.4 to 10 nM after 5 days by microscopic analysis", "format": "cell-based", "how_it_was_run": "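MDCK cells (2×10^4/mL) mixed 1:1 with collagen I and gelled 60 min at 37 °C. HGF (100 ng/mL) added with or without compound at various concentrations in growth medium. Medium renewed every 2 d; branching imaged by microscopy after 5 d. Three independent experiments.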"}, "[6]": {"test_system": "NCI-H292", "experiment": "Antiproliferative activity against human NCI-H292 cells after 72 hrs by SRB or MTT assay", "format": "functional, cell-based", "settings": "NCI-H292, 72 h", "how_it_was_run": "(§2)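 Cells seeded, exposed next day to a range of concentrations for 72 h. Growth read by sulforhodamine B or MTT. IC50 from four-parameter concentration-response fit. Each concentration tested at least in triplicate, with at least 2 experiments.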"}, "[7]": {"experiment": "Selectivity ratio of IC50 for human MDA-MB-231 cells to IC50 for mouse BAF3 cells expressing TPR-MET", "format": "ADME, cell-based", "how_it_was_run": "as §1"}, "[8]": {"target": "T1, Hepatocyte growth factor receptor", "experiment": "Inhibition of recombinant c-Met (unknown origin) using poly (Glu, Tyr) 4:1 as substrate incubated for 60 mins by ELISA"}, "[9]": {"experiment": "Oral bioavailability in Sprague-Dawley rat at 10 mg/kg administered as single dose", "format": "ADME, organism-based", "settings": "in vivo", "how_it_was_run": "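Male Sprague-Dawley rats (n=3), single dose. IV 2 mg/kg in 1% DMA/9% Cremophor/90% saline; PO 10 mg/kg in 0.5% CMC-Na. For one compound, IV 10 mg/kg in DMSO/Tween 80/PEG40 and PO 10 mg/kg in 10% DMSO/5% Tween 80/85% saline.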"}, "[10]": {"experiment": "Selectivity ratio of IC50 for human NCI-H3122 cells to IC50 for mouse BAF3 cells expressing TPR-MET", "format": "ADME, cell-based", "how_it_was_run": "as §1"}, "[11]": {"experiment": "Selectivity ratio of IC50 for human SNU16 cells to IC50 for mouse BAF3 cells expressing TPR-MET", "format": "ADME, cell-based"}, "[12]": {"experiment": "Antitumor activity against human EBC1 cells xenografted in athymic nude mouse assessed as tumor growth inhibition at 25 mg/kg, po bid for 21 days measured twice a week during compound dosing relative to control", "format": "functional", "settings": "EBC-1, po, 504 h, read-out: TGI", "how_it_was_run": "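Nude mice bearing s.c. tumours. Cells were first grown s.c. to 700–800 mm³, then 1.5 mm³ fragments were transplanted s.c. into the right flank. Mice were randomised at 100–200 mm³ (n=6 treated, n=12 vehicle) and dosed orally twice daily for 21 days. Caliper measurement twice weekly; TV = length×width²/2. TGI taken on the final day versus vehicle; Student's t test.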"}, "[13]": {"test_system": "NCI-H596", "experiment": "Antiproliferative activity against human NCI-H596 cells after 72 hrs by SRB or MTT assay", "format": "functional, cell-based", "settings": "NCI-H596, 72 h", "how_it_was_run": "as §2"}, "[14]": {"target": "T1, Hepatocyte growth factor receptor", "experiment": "Inhibition of c-Met in human NCI-H441 cells assessed as inhibition of HGF-induced cell migration after 24 hrs by crystal violet staining based microscopic analysis", "how_it_was_run": "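NCI-H441 cells, 1.5×10^5 in serum-free medium, placed in upper Transwell chamber (8 µm pores; Matrigel-coated for invasion). Lower chamber serum-free medium ± HGF 100 ng/mL, with compound. After 24 h at 37 °C, non-migrated cells removed. Traversed cells stained with 0.1% crystal violet 15 min and imaged in 5 fields per filter. Three independent experiments.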"}, "[15]": {"experiment": "Selectivity ratio of IC50 for human NCI-H596 cells to IC50 for human MKN45 cells", "format": "ADME, cell-based", "settings": "mkn-45", "how_it_was_run": "as §1"}, "[16]": {"experiment": "Selectivity ratio of IC50 for human MDA-MB-231 cells to IC50 for human EBC1 cells", "format": "ADME, cell-based", "how_it_was_run": "as §1"}, "[17]": {"experiment": "Antiproliferative activity against human Calu3 cells after 72 hrs by SRB or MTT assay", "format": "functional, cell-based", "settings": "Calu-3, 72 h", "how_it_was_run": "as §2"}, "[18]": {"experiment": "Selectivity ratio of IC50 for human U87MG cells to IC50 for human EBC1 cells", "format": "ADME, cell-based", "settings": "u-87mg atcc"}, "[19]": {"experiment": "Selectivity ratio of IC50 for human NCI-H460 cells to IC50 for mouse BAF3 cells expressing TPR-MET", "format": "ADME, cell-based", "how_it_was_run": "as §1"}, "[20]": {"experiment": "Selectivity ratio of IC50 for human SMMC7721 cells to IC50 for human MKN45 cells", "format": "ADME, cell-based", "settings": "smmc-7721", "how_it_was_run": "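Each cell line was seeded in 96-well plates, then exposed the next day to a range of compound concentrations for 72 h. Growth was read by SRB or MTT assay, and IC50 was fitted by a four-parameter concentration-response curve. Each concentration was run at least in triplicate, in at least 2 experiments. BaF3/TPR-Met are murine pre-B BaF3 cells transfected with TPR-MET cDNA and selected in puromycin.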"}, "[21]": {"target": "T1, Hepatocyte growth factor receptor", "experiment": "Inhibition of c-Met in human MKN45 cells assessed as reduction in ERK phosphorylation at Threonine 202 at 10 nM after 1 hr by Western blot analysis", "format": "cell-based", "settings": "MKN-45", "how_it_was_run": "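EBC-1 or MKN45 cells treated with compound 1 h at 37 °C without HGF, then lysed in 1× SDS sample buffer. Lysates run on 10% SDS-PAGE and transferred to nitrocellulose. Probed with antibodies to c-Met, phospho-c-Met, phospho-ERK1/2, phospho-AKT, AKT and GAPDH, then HRP secondary. ECL detection.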"}, "[22]": {"test_system": "MDA-MB-231", "experiment": "Antiproliferative activity against human MDA-MB-231 cells after 72 hrs by SRB or MTT assay", "format": "functional, cell-based", "settings": "MDA-MB-231, 72 h", "how_it_was_run": "as §2"}}, "note": "Activity calls are given as the source filed them. The calls are words filed in the database; no cut-off is given here.", "data": [{"smiles": "Fc1ccc(-c2cnc3nnc(C(F)(F)c4ccc5ncccc5c4)n3n2)cc1", "values": [{"measurement": "inhibition", "setting": "[1]", "value": "Active"}, {"measurement": "Ratio IC50", "setting": "[2]", "value": 10000}, {"measurement": "Ratio IC50", "setting": "[3]", "value": 10000}, {"measurement": "Ratio IC50", "setting": "[4]", "value": "> 10000"}, {"measurement": "inhibition", "setting": "[5]", "value": "Active"}, {"measurement": "IC50", "setting": "[6]", "value": "> 10", "unit": "µM"}, {"measurement": "Ratio IC50", "setting": "[7]", "value": "> 10000"}, {"measurement": "IC50", "setting": "[8]", "value": 0.24, "unit": "nM"}, {"measurement": "bioavailability", "setting": "[9]", "value": 48.3, "unit": "%"}, {"measurement": "Ratio IC50", "setting": "[10]", "value": 10000}, {"measurement": "Ratio IC50", "setting": "[11]", "value": 10000}, {"measurement": "inhibition in vivo at 25 mg/kg", "setting": "[12]", "value": 97.1, "unit": "%"}, {"measurement": "IC50", "setting": "[13]", "value": "> 10", "unit": "µM"}, {"measurement": "inhibition", "setting": "[14]", "value": "Dose-dependent effect"}, {"measurement": "Ratio IC50", "setting": "[15]", "value": 10000}, {"measurement": "Ratio IC50", "setting": "[16]", "value": "> 10000"}, {"measurement": "IC50", "setting": "[17]", "value": "> 10", "unit": "µM"}, {"measurement": "Ratio IC50", "setting": "[18]", "value": 10000}, {"measurement": "Ratio IC50", "setting": "[19]", "value": 10000}, {"measurement": "Ratio IC50", "setting": "[20]", "value": 10000}, {"measurement": "inhibition", "setting": "[21]", "value": "Active"}, {"measurement": "IC50", "setting": "[22]", "value": "> 10", "unit": "µM"}]}]}
